In ChEMBL document CHEMBL1148485, “Synthesis and biological evaluation of new selective cytotoxic cyclolignans derived from podophyllotoxin” (J Med Chem, 2004):
pIC50: −log10 of the molar value.

Key:
[1] = test system: HeLa; assay: Tested for effect of compound on G2/M cell cycle phase and apoptosis in HeLa cells at a dose of 10E-7 for 48 hr; assay type: functional, Homo sapiens
How it was run: (§1)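 HeLa cells grown in DMEM with 10% heat-inactivated FCS, 2 mM L-glutamine, penicillin and gentamicin at 37 °C, 5% CO2. Exposed to compound at 10^-6 to 10^-8 M for 24, 48 or 72 h, untreated controls run in parallel. (3-5) × 10^5 cells fixed overnight in 70% ethanol at 4 °C, then RNase A plus propidium iodide. Phase fractions measured by flow cytometry, with sub-G1 (hypodiploid) cells counted as apoptotic. Three independent experiments.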

[2] = test system: HeLa; assay: Tested for effect of compound on S cell cycle phase and apoptosis in HeLa cells at a dose of 10E-6 for 24 hr; assay type: functional, Homo sapiens; how it was run: as §1
[3] = test system: HeLa; assay: Tested for effect of compound on S cell cycle phase and apoptosis in HeLa cells at a dose of 10E-8 for 48 hr; assay type: functional, Homo sapiens; how it was run: as §1
[4] = test system: HeLa; assay: Tested for effect of compound on S cell cycle phase and apoptosis in HeLa cells at a dose of 10E-8 for 72 hr; assay type: functional, Homo sapiens; how it was run: as §1
[5] = test system: P388; assay: Tested in vitro for antineoplastic activity against P-388 (lymphoid neoplasm from DBA/2 mouse) tumor cell line; assay type: functional, cell-based
How it was run: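 P-388 cells seeded at 1 × 10^4 cells/well in MEM–10% FCS containing graded compound concentrations. Incubated 4 days at 37 °C, 10% CO2, 98% humidity. Inhibition scored by inverted microscopy against untreated controls, which were kept in exponential growth. Mean of duplicate wells.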

[6] = test system: HeLa; assay: Tested for effect of compound on S cell cycle phase and apoptosis in HeLa cells at a dose of 10E-6 for 48 hr; assay type: functional, Homo sapiens; how it was run: as §1
[7] = test system: HeLa; assay: Tested for effect of compound on Sub-G1 cell cycle phase and apoptosis in HeLa cells at a dose of 10E-6 for 48 hr; assay type: functional, Homo sapiens; how it was run: as §1
[8] = test system: HeLa; assay: Tested for effect of compound on G2/M cell cycle phase and apoptosis in HeLa cells at a dose of 10E-8 for 72 hr; assay type: functional, Homo sapiens; how it was run: as §1
[9] = test system: HT-29; assay: In vitro cytotoxicity against HT-29 (human colon carcinoma) cell line.; assay type: functional, cell-based; conditions: Homo sapiens, HT-29
[10] = test system: HeLa; assay: Tested for effect of compound on G0/G1 cell cycle phase and apoptosis in HeLa cells at a dose of 10E-6 for 48 hr; assay type: functional, Homo sapiens
How it was run: (§2)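 HeLa cells were grown in DMEM with 10% heat-inactivated FCS and 2 mM L-glutamine at 37 °C in 5% CO2. They were exposed to 10^-6 to 10^-8 M for 24, 48 or 72 h. Then (3-5)×10^5 cells were fixed overnight in 70% ethanol at 4 °C, PBS-washed, and given 1 mg/mL RNase A plus 20 µg/mL propidium iodide for 1 h at room temperature. DNA content was read by flow cytometry. Sub-G1 (hypodiploid) % counted as apoptotic. Untreated controls were run in parallel. Representative of three independent experiments.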

[11] = test system: HeLa; assay: Tested for effect of compound on Sub-G1 cell cycle phase and apoptosis in HeLa cells at a dose of 10E-6 for 24 hr; assay type: functional, Homo sapiens; how it was run: as §1
[12] = test system: HeLa; assay: Tested for effect of compound on Sub-G1 cell cycle phase and apoptosis in HeLa cells at a dose of 10E-8 for 72 hr; assay type: functional, Homo sapiens; how it was run: as §1
[13] = test system: HeLa; assay: Tested for effect of compound on G0/G1 cell cycle phase and apoptosis in HeLa cells at a dose of 10E-6 for 72 hr; assay type: functional, Homo sapiens; how it was run: as §2
[14] = test system: HeLa; assay: Tested for effect of compound on G0/G1 cell cycle phase and apoptosis in HeLa cells at a dose of 10E-7 for 24 hr; assay type: functional, Homo sapiens; how it was run: as §2
[15] = test system: HeLa; assay: Tested for effect of compound on G2/M cell cycle phase and apoptosis in HeLa cells at a dose of 10E-6 for 72 hr; assay type: functional, Homo sapiens; how it was run: as §1
[16] = test system: HeLa; assay: Tested for effect of compound on S cell cycle phase and apoptosis in HeLa cells at a dose of 10E-7 for 48 hr; assay type: functional, Homo sapiens; how it was run: as §1
[17] = test system: HeLa; assay: Tested for effect of compound on Sub-G1 cell cycle phase and apoptosis in HeLa cells at a dose of 10E-7 for 24 hr; assay type: functional, Homo sapiens; how it was run: as §1
[18] = test system: HeLa; assay: Tested for effect of compound on G2/M cell cycle phase and apoptosis in HeLa cells at a dose of 10E-7 for 72 hr; assay type: functional, Homo sapiens; how it was run: as §1
[19] = test system: HeLa; assay: Tested for effect of compound on S cell cycle phase and apoptosis in HeLa cells at a dose of 10E-7 for 24 hr; assay type: functional, Homo sapiens; how it was run: as §1
[20] = test system: HeLa; assay: Tested for effect of compound on S cell cycle phase and apoptosis in HeLa cells at a dose of 10E-8 for 24 hr; assay type: functional, Homo sapiens; how it was run: as §1
[21] = test system: HeLa; assay: Tested for effect of compound on G0/G1 cell cycle phase and apoptosis in HeLa cells at a dose of 10E-6 for 24 hr; assay type: functional, Homo sapiens; how it was run: as §2
[22] = test system: HeLa; assay: Tested for effect of compound on Sub-G1 cell cycle phase and apoptosis in HeLa cells at a dose of 10E-8 for 48 hr; assay type: functional, Homo sapiens; how it was run: as §1
[23] = test system: HeLa; assay: Tested for effect of compound on S cell cycle phase and apoptosis in HeLa cells at a dose of 10E-7 for 72 hr; assay type: functional, Homo sapiens; how it was run: as §1
[24] = test system: HeLa; assay: Tested for effect of compound on G2/M cell cycle phase and apoptosis in HeLa cells at a dose of 10E-6 for 48 hr; assay type: functional, Homo sapiens; how it was run: as §2
[25] = test system: HeLa; assay: Tested for effect of compound on G2/M cell cycle phase and apoptosis in HeLa cells at a dose of 10E-8 for 48 hr; assay type: functional, Homo sapiens; how it was run: as §1
[26] = test system: HeLa; assay: Tested for effect of compound on Sub-G1 cell cycle phase and apoptosis in HeLa cells at a dose of 10E-7 for 48 hr; assay type: functional, Homo sapiens; how it was run: as §1
[27] = test system: HeLa; assay: Tested for effect of compound on G0/G1 cell cycle phase and apoptosis in HeLa cells at a dose of 10E-7 for 48 hr; assay type: functional, Homo sapiens; how it was run: as §2
[28] = test system: HeLa; assay: Tested for effect of compound on G0/G1 cell cycle phase and apoptosis in HeLa cells at a dose of 10E-8 for 72 hr; assay type: functional, Homo sapiens; how it was run: as §2
[29] = test system: HeLa; assay: Tested for effect of compound on G2/M cell cycle phase and apoptosis in HeLa cells at a dose of 10E-7 for 24 hr; assay type: functional, Homo sapiens; how it was run: as §1
[30] = test system: HeLa; assay: Tested for effect of compound on Sub-G1 cell cycle phase and apoptosis in HeLa cells at a dose of 10E-6 for 72 hr; assay type: functional, Homo sapiens; how it was run: as §1
[31] = test system: HeLa; assay: Tested for effect of compound on G2/M cell cycle phase and apoptosis in HeLa cells at a dose of 10E-6 for 24 hr; assay type: functional, Homo sapiens; how it was run: as §2
[32] = test system: HeLa; assay: Tested for effect of compound on G0/G1 cell cycle phase and apoptosis in HeLa cells at a dose of 10E-8 for 48 hr; assay type: functional, Homo sapiens; how it was run: as §2
[33] = test system: HeLa; assay: Tested for effect of compound on G0/G1 cell cycle phase and apoptosis in HeLa cells at a dose of 10E-7 for 72 hr; assay type: functional, Homo sapiens; how it was run: as §2
[34] = test system: HeLa; assay: Tested for effect of compound on G2/M cell cycle phase and apoptosis in HeLa cells at a dose of 10E-8 for 24 hr; assay type: functional, Homo sapiens; how it was run: as §1
[35] = Selectivity index is the ratio of IC50 of P-388 cell line to that of HT-29; assay type: functional
[36] = test system: HeLa; assay: Tested for effect of compound on G0/G1 cell cycle phase and apoptosis in HeLa cells at a dose of 10E-8 for 24 hr; assay type: functional, Homo sapiens; how it was run: as §2
[37] = test system: HeLa; assay: Tested for effect of compound on Sub-G1 cell cycle phase and apoptosis in HeLa cells at a dose of 10E-7 for 72 hr; assay type: functional, Homo sapiens; how it was run: as §1
[38] = test system: HeLa; assay: Tested for effect of compound on S cell cycle phase and apoptosis in HeLa cells at a dose of 10E-6 for 72 hr; assay type: functional, Homo sapiens; how it was run: as §1
[39] = test system: HeLa; assay: Tested for effect of compound on Sub-G1 cell cycle phase and apoptosis in HeLa cells at a dose of 10E-8 for 24 hr; assay type: functional, Homo sapiens; how it was run: as §1
[40] = test system: A549; assay: In vitro cytotoxicity against A-549 (human lung carcinoma) cell line.; assay type: functional, cell-based; conditions: Homo sapiens, A549
[41] = test system: SK-MEL-28; assay: Tested in vitro for antineoplastic activity against MEL-28 (human melanoma) tumor cell line; assay type: functional, cell-based
How it was run: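 MEL-28 cells seeded at 2 × 10^4 cells/well in MEM–10% FCS containing graded compound concentrations. Incubated 4 days at 37 °C, 10% CO2, 98% humidity. Stained with crystal violet and inhibition judged against untreated controls, which were kept in exponential growth. Mean of duplicate wells.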

Structure (SMILES): COC(=O)[C@@H]1C(/C=N/c2ccc(OC)cc2)=Cc2cc3c(cc2C1c1cc(OC)c(OC)c(OC)c1)OCO3 (stereo partly drawn)
- Activity [1]: 80.9%
- Activity [2]: 5.3%
- Activity [3]: 15.1%
- Activity [4]: 11.4%
- pIC50 [5]: 6.03
- Activity [6]: 6%
- Activity [7]: 25.3%
- Activity [8]: 26.6%
- pIC50 [9]: 8.03
- Activity [10]: 20.9%
- Activity [11]: 1.9%
- Activity [12]: 2.7%
- Activity [13]: 19.4%
- Activity [14]: 33.5%
- Activity [15]: 10.4%
- Activity [16]: 6.2%
- Activity [17]: 1.6%
- Activity [18]: 24.2%
- Activity [19]: 18.8%
- Activity [20]: 15.3%
- Activity [21]: 2%
- Activity [22]: 1.9%
- Activity [23]: 13.6%
- Activity [24]: 47.8%
- Activity [25]: 25.5%
- Activity [26]: 5.2%
- Activity [27]: 7.7%
- Activity [28]: 59.3%
- Activity [29]: 46.1%
- Activity [30]: 49.4%
- Activity [31]: 90.8%
- Activity [32]: 57.5%
- Activity [33]: 35.1%
- Activity [34]: 28.2%
- Selectivity index [35]: 100
- Activity [36]: 55.1%
- Activity [37]: 27.1%
- Activity [38]: 20.8%
- Activity [39]: 1.4%
- pIC50 [40]: 7.03

Structure (SMILES): COC(=O)[C@@H]1C(C=O)=Cc2c(cc3c(c2OC)OCO3)[C@H]1c1cc(OC)c(OC)c(OC)c1
- pIC50 [5]: 5.96
- pIC50 [9]: 7.70
- Selectivity index [35]: 55
- pIC50 [40]: 6.66

Structure (SMILES): COC(=O)[C@@H]1C(/C=N/CCO)=Cc2cc3c(cc2C1c1cc(OC)c(OC)c(OC)c1)OCO3 (stereo partly drawn)
- pIC50 [5]: 6.68
- pIC50 [9]: 7.68
- pIC50 [41]: 6.68
- Selectivity index [35]: 10
- pIC50 [40]: 6.96

Structure (SMILES): CCC/N=C/C1=Cc2cc3c(cc2C(c2cc(OC)c(OC)c(OC)c2)[C@@H]1C(=O)OC)OCO3 (stereo partly drawn)
- pIC50 [5]: 5.96
- pIC50 [9]: 8.00
- Selectivity index [35]: 110
- pIC50 [40]: 6.96
